Experimental data from ChEMBL document CHEMBL3244066, “Inhibition of histidine decarboxylase. Derivatives of histidine” (J Med Chem, 1977).
Peptide text beside a SMILES is read from it.

biological target: T1, Histidine decarboxylase (Rattus norvegicus) (UniProt P16453); experiment: Inhibition of histidine decarboxylase in Sprague-Dawley rat stomach assessed as decrease in 14CO2 production using L-histidine-carboxyl-14C as substrate at 0.13 mM by scintillation counting analysis
T1 sequence (whole entry): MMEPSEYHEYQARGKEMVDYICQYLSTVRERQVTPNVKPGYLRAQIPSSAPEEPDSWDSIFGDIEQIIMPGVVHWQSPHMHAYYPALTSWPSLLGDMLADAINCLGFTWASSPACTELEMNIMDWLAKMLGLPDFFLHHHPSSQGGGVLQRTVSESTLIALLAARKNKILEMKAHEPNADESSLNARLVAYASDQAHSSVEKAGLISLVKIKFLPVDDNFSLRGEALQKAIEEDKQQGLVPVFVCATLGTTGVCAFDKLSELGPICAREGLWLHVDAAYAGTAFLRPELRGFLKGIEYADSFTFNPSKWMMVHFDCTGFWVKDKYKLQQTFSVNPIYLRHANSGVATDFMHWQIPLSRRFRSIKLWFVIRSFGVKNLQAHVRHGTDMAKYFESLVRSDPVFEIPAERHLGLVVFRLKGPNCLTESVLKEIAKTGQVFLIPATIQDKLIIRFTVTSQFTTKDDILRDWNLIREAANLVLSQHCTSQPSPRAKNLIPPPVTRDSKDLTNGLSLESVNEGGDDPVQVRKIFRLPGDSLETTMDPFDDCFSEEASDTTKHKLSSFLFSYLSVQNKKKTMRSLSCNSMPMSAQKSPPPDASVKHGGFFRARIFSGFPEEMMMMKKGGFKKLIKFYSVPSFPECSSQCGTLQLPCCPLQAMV
Outline: (§1)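 Enzyme from rat stomach: homogenized in 0.1 M K phosphate–0.1 mM pyridoxal phosphate, pH 6.9, at 0–4 °C. Then 39 000g and 100 000g spins and a 20–45% ammonium sulfate cut. Assayed in triplicate with 0.05 M K phosphate, pH 6.9, 0.03 mM PLP and 0.24 mM L-histidine-carboxyl-14C (final) for 30 min at 37 °C. Inhibitors were fresh in water, generally 0.1 mM. HCl-released 14CO2 was trapped on Hyamine paper for 1 h and counted. % inhibition was taken after blank subtraction.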

| inhibition [%] | SMILES |
| --- | --- |
| 0 | O=C(O)[C@@H](O)Cc1c[nH]cn1 |
| 9 | O=C(O)CCc1c[nH]cn1 |

biological target: T1, Histidine decarboxylase (Rattus norvegicus); experiment: Inhibition of histidine decarboxylase in Sprague-Dawley rat stomach assessed as decrease in 14CO2 production using L-histidine-carboxyl-14C as substrate at 0.10 mM by scintillation counting analysis; outline: as §1

| inhibition [%] | SMILES |
| --- | --- |
| 10 | COC(=O)CCc1c[nH]cn1 |
| 0 | Cc1nc(CC(N)C(=O)O)c[nH]1 (racemic) |
| 13 | CCOC(=O)C(N)(CC)Cc1c[nH]cn1 (racemic) |
| 0 | C[n+]1c[nH]cc1C[C@H](N)C(=O)O |
| 62 | CCCCOC(=O)C(N)Cc1c[nH]cn1 (racemic) |
| 0 | N[C@@H](Cc1nc[nH]c1[N+](=O)[O-])C(=O)O |
| 3 | COC(=O)C(C)(N)Cc1c[nH]cn1 (racemic) |
| 19 | C[C@](N)(Cc1c[nH]cn1)C(=O)O |
| 24 | CCCCC(Cc1c[nH]cn1)(C(=O)OC)[N+](=O)[O-] (racemic) |
| 0 | CNC(=O)C(N)Cc1c[nH]cn1 (racemic) |
| 5 | CCOC(=O)C(CC)(Cc1c[nH]cn1)[N+](=O)[O-] (racemic) |
| 25 | COC(=O)C(C)(Cc1c[nH]cn1)[N+](=O)[O-] (racemic) |
| 0 | Cn1cnc(C[C@H](N)C(=O)O)c1 |
| 32 | CCCC(Cc1c[nH]cn1)(C(=O)OC)[N+](=O)[O-] (racemic) |
| 2 | CCCC(N)(Cc1c[nH]cn1)C(=O)OC (racemic) |
| 14 | N[C@@H](Cc1cnc[nH]1)C(=O)NO |
| 3 | CCCCC(N)(Cc1c[nH]cn1)C(=O)O (racemic) |
| 0 | CCCCC(N)(Cc1c[nH]cn1)C(=O)OC (racemic) |
| 0 | N[C@@H](Cc1c[nH]cn1)C(=O)NCC(=O)O (H-His-Gly-OH) |
| 3 | COC(=O)[C@@H](N)Cc1nc[nH]c1[N+](=O)[O-] |
| 22 | CCCOC(=O)C(N)Cc1c[nH]cn1 (racemic) |

| SMILES | inhibition [%] |
| --- | --- |
| CCOC(=O)C(Cc1c[nH]cn1)(c1ccccc1)[N+](=O)[O-] (racemic) | 22 |
| O=C(O)C(Br)Cc1cnc[nH]1 (racemic) | 13 |

biological target: T1, Histidine decarboxylase (Rattus norvegicus); experiment: Inhibition of histidine decarboxylase in Sprague-Dawley rat stomach assessed as decrease in 14CO2 production using L-histidine-carboxyl-14C as substrate at 0.012 mM by scintillation counting analysis; outline: as §1

| inhibition [%] | SMILES |
| --- | --- |
| 50 | CCOC(=O)[C@@H](N)Cc1c[nH]cn1 |

biological target: T1, Histidine decarboxylase (Rattus norvegicus); experiment: Inhibition of histidine decarboxylase in Sprague-Dawley rat stomach assessed as decrease in 14CO2 production using L-histidine-carboxyl-14C as substrate at 0.32 mM by scintillation counting analysis; outline: as §1

| inhibition [%] | SMILES |
| --- | --- |
| 50 | C[C@](N)(Cc1c[nH]cn1)C(=O)O |

biological target: T1, Histidine decarboxylase (Rattus norvegicus); experiment: Inhibition of histidine decarboxylase in Sprague-Dawley rat stomach assessed as decrease in 14CO2 production using L-histidine-carboxyl-14C as substrate at 0.50 mM by scintillation counting analysis; outline: as §1

| inhibition [%] | SMILES |
| --- | --- |
| 0 | CC(=O)N[C@@H](Cc1c[nH]cn1)C(=O)O |

biological target: T1, Histidine decarboxylase (Rattus norvegicus); experiment: Inhibition of histidine decarboxylase in Sprague-Dawley rat stomach assessed as decrease in 14CO2 production using L-histidine-carboxyl-14C as substrate at 0.004 mM by scintillation counting analysis; outline: as §1

| inhibition [%] | SMILES |
| --- | --- |
| 50 | COC(=O)[C@@H](N)Cc1c[nH]cn1 |

biological target: T2, Histidine decarboxylase (Rattus norvegicus, UniProt P16453); experiment: Inhibition of histidine decarboxylase in Sprague-Dawley rat stomach assessed as decrease in 14CO2 production using L-histidine-carboxyl-14C as substrate by Dixon plot analysis
T2 sequence (P16453 whole entry): T1 sequence (whole entry)
Outline: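 Ki from a Dixon plot of reciprocal activity versus inhibitor concentration. Used the ammonium sulfate–fractionated rat stomach extract, 0.24 mM L-histidine-carboxyl-14C, 0.03 mM PLP, pH 6.9 phosphate, 30 min at 37 °C, and Hyamine trapping of 14CO2 with scintillation counting. Inhibitor was run in duplicate at four concentrations from 1 to 50 μM.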

| Ki [µM] | SMILES |
| --- | --- |
| 1.8 | COC(=O)[C@@H](N)Cc1c[nH]cn1 |
